Active and inactive are the calls of the source. The calls are words filed in the database; no cut-off is given here.
What was measured:
Hepatitis C virus = assay: Antiviral activity against HCV infected in human CEM cells assessed as inhibition of viral replication; type: functional, organism-based, Hepacivirus hominis; conditions: CCRF-CEM
[1] = Inhibition of PDGF binding to PDGFR
CCRF-CEM = assay: Cytotoxicity against HCV infected human CEM cells; type: cell-based
[2] = tested on: Human immunodeficiency virus 1; assay: Antiviral activity against HIV1 infected in human MT2 cells; type: functional, organism-based; conditions: Human immunodeficiency virus 1, MT2
MT2 = assay: Cytotoxicity against human MT2 cells; type: cell-based
Outline: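 Cell toxicity was measured in MT-2 human T cells bearing HTLV-1 and expressed as ID50.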

[3] = Inhibition of VEGF binding to VEGFR
Hepatitis B virus = assay: Antiviral activity against HBV assessed as inhibition of viral replication; type: functional, organism-based
[4] = tested on: Human immunodeficiency virus 1; assay: Antiviral activity against HIV1 infected in human CEMx174 cells; type: functional, organism-based
Human alphaherpesvirus 1 = assay: Antiviral activity against HSV1 assessed as inhibition of viral replication; type: functional, organism-based
Human alphaherpesvirus 2 = assay: Antiviral activity against HSV2 assessed as inhibition of viral replication; type: functional, organism-based
[5] = tested on: Human immunodeficiency virus 1; assay: Antiviral activity against HIV1 infected in human TZM-bl cells; type: functional, organism-based
Outline: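 Host cells were TZM-bl, a HeLa line carrying firefly luciferase driven by an HIV promoter.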

Compound	IC50 (Hepatitis C virus) [µM]	IC50 [1] [µM]	IC50 (CCRF-CEM) [µM]	IC50 [2] [µM]	IC50 (MT2) [µM]	IC50 [3] [µM]	Activity (Hepatitis B virus)	Activity [4]	Activity (Human alphaherpesvirus 1)	Activity (Human alphaherpesvirus 2)	Activity [5]
CCCCOc1c2cc(C(=O)Nc3cc(C(=O)O)cc(C(=O)NC4CCCCC4)c3)cc1Cc1cc(C(=O)Nc3cc(C(=O)O)cc(C(=O)NC4CCCCC4)c3)cc(c1OCCCC)Cc1cc(C(=O)Nc3cc(C(=O)O)cc(C(=O)NC4CCCCC4)c3)cc(c1OCCCC)Cc1cc(C(=O)Nc3cc(C(=O)O)cc(C(=O)NC4CCCCC4)c3)cc(c1OCCCC)C2	4.1	0.29	> 50	> 50	> 50	> 10	–	–	–	–	–
CCCCOc1c2cc(C(=O)Nc3cc(C(=O)O)cc(C(=O)O)c3)cc1Cc1cc(C(=O)Nc3cc(C(=O)O)cc(C(=O)O)c3)cc(c1OCCCC)Cc1cc(C(=O)Nc3cc(C(=O)O)cc(C(=O)O)c3)cc(c1OCCCC)Cc1cc(C(=O)Nc3cc(C(=O)O)cc(C(=O)O)c3)cc(c1OCCCC)C2	1.8	2.62	50	0.36	> 50	4.96	inactive	Active	inactive	inactive	Active
CCCCOc1c2cc(C(=O)NCCN)cc1Cc1cc(C(=O)NCCN)cc(c1OCCCC)Cc1cc(C(=O)NCCN)cc(c1OCCCC)Cc1cc(C(=O)NCCN)cc(c1OCCCC)C2	5.7	–	< 12.5	< 16	16	–	–	–	–	–	–
CCCCOc1c2cc(C(=O)N[C@@H](CCC(=O)O)C(=O)O)cc1Cc1cc(C(=O)N[C@@H](CCC(=O)O)C(=O)O)cc(c1OCCCC)Cc1cc(C(=O)N[C@H](CCC(=O)O)C(=O)O)cc(c1OCCCC)Cc1cc(C(=O)N[C@@H](CCC(=O)O)C(=O)O)cc(c1OCCCC)C2	4.1	–	100	2.4	> 50	–	–	–	–	–	–
O=C(O)c1cc(NC(=O)c2cc3c(O)c(c2)Cc2cc(C(=O)Nc4cc(C(=O)O)cc(C(=O)O)c4)cc(c2O)Cc2cc(C(=O)Nc4cc(C(=O)O)cc(C(=O)O)c4)cc(c2O)Cc2cc(C(=O)Nc4cc(C(=O)O)cc(C(=O)O)c4)cc(c2O)C3)cc(C(=O)O)c1	> 50	–	–	6.7	> 50	–	–	–	–	–	–
O=C(O)c1cc(NC(=O)c2cc3c(OCc4ccccc4)c(c2)Cc2cc(C(=O)Nc4cc(C(=O)O)cc(C(=O)O)c4)cc(c2OCc2ccccc2)Cc2cc(C(=O)Nc4cc(C(=O)O)cc(C(=O)O)c4)cc(c2OCc2ccccc2)Cc2cc(C(=O)Nc4cc(C(=O)O)cc(C(=O)O)c4)cc(c2OCc2ccccc2)C3)cc(C(=O)O)c1	1.4	–	0.46	0.3	18	–	–	–	–	–	–
CCCCOc1c2cc(C(=O)Nc3cc(C(=O)O)cc(C(=O)OCc4ccccc4)c3)cc1Cc1cc(C(=O)Nc3cc(C(=O)O)cc(C(=O)OCc4ccccc4)c3)cc(c1OCCCC)Cc1cc(C(=O)Nc3cc(C(=O)O)cc(C(=O)OCc4ccccc4)c3)cc(c1OCCCC)Cc1cc(C(=O)Nc3cc(C(=O)O)cc(C(=O)OCc4ccccc4)c3)cc(c1OCCCC)C2	25.6	0.19	12.5	> 50	> 50	0.48	–	–	–	–	–
O=C(O)c1cc2c(O)c(c1)Cc1cc(C(=O)O)cc(c1O)Cc1cc(C(=O)O)cc(c1O)Cc1cc(C(=O)O)cc(c1O)C2	> 50	–	> 50	> 50	> 50	–	–	–	–	–	–
CCCCOc1c2cc(C(=O)O)cc1Cc1cc(C(=O)O)cc(c1OCCCC)Cc1cc(C(=O)O)cc(c1OCCCC)Cc1cc(C(=O)O)cc(c1OCCCC)C2	30.1	–	–	2.9	13	–	–	–	–	–	–
O=C(O)c1cc2c(OCc3ccccc3)c(c1)Cc1cc(C(=O)O)cc(c1OCc1ccccc1)Cc1cc(C(=O)O)cc(c1OCc1ccccc1)Cc1cc(C(=O)O)cc(c1OCc1ccccc1)C2	> 50	–	50	37.1	> 50	–	–	–	–	–	–

From ChEMBL document CHEMBL1156302, “Discovery of a synthetic dual inhibitor of HIV and HCV infection based on a tetrabutoxy-calix[4]arene scaffold” (Bioorg Med Chem Lett, 2010)
